This is an account of results in ChEMBL document CHEMBL1142887, “N-Phenyl-N'-(2-chloroethyl)ureas (CEU) as potential antineoplastic agents. Part 2: role of omega-hydroxyl group in the covalent binding to beta-tubulin” (2007).

Bounds are passed on as bounds.

One assay deals with M21. Put plainly: Growth inhibition of M21 cells after 48 hrs. In kind it is functional. The conditions noted are these: Homo sapiens, M21, 48 h. The procedure, abridged: (§1)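 NCI screening protocol. Cells in high-glucose DMEM with 5% bovine calf serum preincubated 24 h at 37 °C, 5% CO₂, then exposed 48 h to drug, final 10 to 0.3 µM (DMSO below 0.5%). TCA fixation, sulforhodamine B staining, absorbance at 585 nm against a plate fixed on treatment day to give growth inhibition and GI50. At least two experiments in triplicate.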

A further assay deals with HT-29. As to the kind of experiment: Growth inhibition of HT29 cells after 48 hrs. In kind it is functional. The following applies: Homo sapiens, HT-29, 48 h. In short, it runs like this: as §1
The subject of another assay is MCF7. As to the kind of experiment: Growth inhibition of MCF7 cells after 48 hrs. The conditions noted are these: Homo sapiens, MCF7, 48 h. In kind it is functional. In short, it runs like this: as §1
For assay [1], the system named is M21 (human). As to the kind of experiment: Induction of apoptosis in M21 cells at 4 uM.
Assay [2] concerns M21 (human). Put plainly: Cell cycle arrest in M21 cells by accumulation at G0/G1 phase at 4 uM.
The test system of assay [3] is M21 (human). Put plainly: Cell cycle arrest in M21 cells by accumulation at S phase at 1.2 uM.
In assay [4] the test system is M21 (human). As to the kind of experiment: Cell cycle arrest by accumulation at S phase in M21 cells at 10 uM.
Assay [5] deals with M21 (human). Put plainly: Induction of apoptosis in M21 cells at 1.2 uM.
Assay [6] deals with M21 (human). Put plainly: Cell cycle arrest in M21 cells by accumulation at G2/M phase at 1.2 uM.
Assay [7] has as its system M21 (human). Put plainly: Cell cycle arrest by accumulation at G0/G1 phase in M21 cells at 10 uM.
The test system of assay [8] is M21 (human). As to the kind of experiment: Cell cycle arrest in M21 cells by accumulation at G0/G1 phase at 1.2 uM.
The test system of assay [9] is M21 (human). Put plainly: Cell cycle arrest in M21 cells by accumulation at S phase at 4 uM.
Assay [10] concerns M21 (human). Put plainly: Induction of apoptosis in M21 cells at 10 uM.
Assay [11] relates to M21 (human). As to the kind of experiment: Cell cycle arrest by accumulation at G2/M phase in M21 cells at 4 uM.
Assay [12] deals with M21 (human). As to the kind of experiment: Cell cycle arrest by accumulation at G2/M phase in M21 cells at 3 uM.
Another assay has as its system HT-1080. As to the kind of experiment: Cell cycle arrest by accumulation at G2/M phase in HT1080 cells at 10 uM. In kind it is functional, Homo sapiens. The procedure, abridged:
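HT 1080 cells incubated with drug (dissolved in DMSO, 0.5% final DMSO in medium; DMSO control). Cells harvested, fixed in ice-cold ethanol, and 5 × 10⁵ cells per sample stained with propidium iodide 50 µg/mL plus RNase A 40 U/mL for 30 min at room temperature. Flow cytometry gave % apoptotic cells and % G0/G1, S and G2/M populations.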

In assay [13] the test system is M21 (human). As to the kind of experiment: Cell cycle arrest in M21 cells by accumulation at S phase at 25 uM.
In another assay the test system is MDA-MB-231. Put plainly: Alkylation of beta-tubulin in MDA-MB-231 cells at 5 uM by electrophoretic mobility shift assay after 48 hrs. The conditions noted are these: Homo sapiens. The assay is classed as cell-based. (In general: Mobility shift assays separate free from complexed probe on a gel.)
Assay [14] relates to M21 (human). Put plainly: Induction of apoptosis in M21 cells at 25 uM.
The test system of assay [15] is M21 (human). As to the kind of experiment: Cell cycle arrest in M21 cells by accumulation at G0/G1 phase at 25 uM.
Assay [16] concerns M21 (human). Put plainly: Cell cycle arrest by accumulation at S phase in M21 cells at 3 uM.
In assay [17] the test system is M21 (human). Put plainly: Cell cycle arrest in M21 cells by accumulation at G2/M phase at 25 uM.
In assay [18] the test system is M21 (human). As to the kind of experiment: Cell cycle arrest by accumulation at G0/G1 phase in M21 cells at 3 uM.
Assay [19] concerns M21 (human). Put plainly: Induction of apoptosis in M21 cells at 3 uM.

Regarding `CCCCCCc1cccc(NC(=O)NCCCl)c1`, the GI50 (commonly the concentration giving 50% growth inhibition) in the assay on M21 was 1 µM; in the assay with HT-29, 1000 nM; in the assay on MCF7, 1000 nM.
For `O=C(NCCCl)Nc1cccc(CCCCCO)c1`, the Activity with M21 (human) [1] was 9.83%; in the assay on M21 (human) [2], 7.57%; in the assay on M21 (human) [3], 16.65%; in the assay on M21 (human) [4], 12.11%; with M21 (human) [5], 7.58%; with M21 (human) [6], 21.82%. In addition, the Activity was determined as 5.9% in the assay with M21 (human) [7]; 54.35% in the assay with M21 (human) [8]; 12.12% with M21 (human) [9]; 10.71% with M21 (human) [10]; 70.24% in the assay with M21 (human) [11].
Take `COCCCCc1cccc(NC(=O)NCCCl)c1`: the GI50 is 2 µM in the assay with M21, 1000 nM in the assay with HT-29 and 3000 nM with MCF7.
On the same counts, the results for `COCc1cccc(NC(=O)NCCCl)c1` are greater than 10 µM, greater than 10000 nM and greater than 10000 nM.
As to `COCCCCCc1cccc(NC(=O)NCCCl)c1`, the Activity in the assay on M21 (human) [12] was 40.22%; in the assay on HT-1080 it was 68.57%; in the assay with M21 (human) [13] it was 13.79%; with M21 (human) [4], 14.37%; in the assay on MDA-MB-231, 81%; in the assay with M21 (human) [14], 8.63%. The Activity with M21 (human) [15] worked out at 6.74%; in the assay with M21 (human) [16] it was 19.98%; in the assay on M21 (human) [17] it was 70.84%; with M21 (human) [7], 7.52%; with M21 (human) [18], 31.28%; in the assay with M21 (human) [10], 9.02%. The same compound registered an Activity with M21 (human) [19] of 8.5%. Further, in the assay with MCF7, halving of growth (GI50) required 1000 nM.
In the case of `CCCCCc1cccc(NC(=O)NCCCl)c1`, the Activity came to 60.78% with M21 (human) [12]; 68.06% in the assay with HT-1080; 15.23% in the assay on M21 (human) [13]; 13.28% with M21 (human) [4]; 90% in the assay with MDA-MB-231; 7.84% in the assay on M21 (human) [14]. The Activity in the assay with M21 (human) [15] is 8.75%; in the assay on M21 (human) [16], 17.75%; in the assay on M21 (human) [17] it was 68.48%; with M21 (human) [7] it was 7.85%; with M21 (human) [18], 15.06%; in the assay on M21 (human) [10], 8.59%. Further, in the assay with M21 (human) [19], the Activity worked out at 6.16%. The GI50 with MCF7 came to 1000 nM.
As for `CCCCCCCc1cccc(NC(=O)NCCCl)c1`, the results for the GI50 in the assay with M21, with HT-29 and in the assay with MCF7 were 1 µM, 1000 nM and 2000 nM, respectively.
Taken in the same sequence, the figures for `COCCc1cccc(NC(=O)NCCCl)c1` were 6 µM, 4000 nM and 14000 nM.
Taken in the same sequence, the figures for `COCCCc1cccc(NC(=O)NCCCl)c1` were 5 µM, 4000 nM and greater than 10000 nM.
Taken in the same sequence, the figures for `COc1cccc(NC(=O)NCCCl)c1` were greater than 10 µM, greater than 10000 nM and greater than 10000 nM.
